Her2 expr inh = inhibitors of Her2 protein expression, primary screen, SKBR-3 cells, AlphaScreen, 66K library; Receptor tyrosine-protein kinase erbB-2 (Homo sapiens), P04626; SKBR-3 HER2 protein level, 18-24 h; hits give low values; HER2 level % of control, % at 10 µM; actives 0.69% (n = 65,000);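 active = HER2 level under 5% of the carrier-only control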;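 also: 100% = DMSO carrier and 0% = 500 nM PU-H71 HSP90 inhibitor; lower value means stronger loss of Her2 protein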
Target sequence (P04626 whole entry, looked up): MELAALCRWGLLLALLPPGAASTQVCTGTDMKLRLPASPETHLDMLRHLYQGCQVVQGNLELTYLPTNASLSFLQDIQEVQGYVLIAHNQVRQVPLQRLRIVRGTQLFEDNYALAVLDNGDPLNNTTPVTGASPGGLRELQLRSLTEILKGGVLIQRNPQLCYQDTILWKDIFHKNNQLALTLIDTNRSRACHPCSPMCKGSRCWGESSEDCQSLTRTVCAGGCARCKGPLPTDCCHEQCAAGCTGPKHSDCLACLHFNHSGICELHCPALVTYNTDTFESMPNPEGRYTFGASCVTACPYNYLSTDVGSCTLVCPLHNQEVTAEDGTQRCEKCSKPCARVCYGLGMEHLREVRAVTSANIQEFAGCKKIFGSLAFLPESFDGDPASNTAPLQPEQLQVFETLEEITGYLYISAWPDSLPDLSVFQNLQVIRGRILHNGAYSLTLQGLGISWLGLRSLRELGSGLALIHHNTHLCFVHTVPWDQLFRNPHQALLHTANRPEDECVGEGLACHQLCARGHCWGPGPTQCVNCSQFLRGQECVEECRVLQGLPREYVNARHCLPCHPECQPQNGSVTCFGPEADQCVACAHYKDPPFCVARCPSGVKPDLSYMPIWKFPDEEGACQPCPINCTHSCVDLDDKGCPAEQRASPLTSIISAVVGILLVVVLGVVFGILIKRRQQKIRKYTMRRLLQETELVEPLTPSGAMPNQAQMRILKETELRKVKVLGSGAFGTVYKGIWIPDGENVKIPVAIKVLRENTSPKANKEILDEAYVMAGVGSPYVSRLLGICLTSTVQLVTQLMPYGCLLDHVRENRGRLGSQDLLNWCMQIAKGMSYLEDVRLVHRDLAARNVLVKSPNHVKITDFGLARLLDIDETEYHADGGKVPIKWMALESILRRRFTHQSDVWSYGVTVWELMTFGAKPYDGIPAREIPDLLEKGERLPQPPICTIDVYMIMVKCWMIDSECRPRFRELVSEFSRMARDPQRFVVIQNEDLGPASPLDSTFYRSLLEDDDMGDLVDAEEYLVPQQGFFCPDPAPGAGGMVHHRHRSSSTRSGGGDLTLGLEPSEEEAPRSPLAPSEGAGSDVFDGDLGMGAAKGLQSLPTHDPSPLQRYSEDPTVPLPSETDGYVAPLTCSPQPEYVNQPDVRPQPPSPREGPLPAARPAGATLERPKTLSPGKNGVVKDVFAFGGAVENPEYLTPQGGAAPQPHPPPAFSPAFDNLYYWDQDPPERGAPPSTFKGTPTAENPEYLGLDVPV
PostGolgi ctrl = growth inhibition of yeast control strain, primary screen, counter-screen for post-Golgi transport modulator project. efflux-deficient yeast background strain, growth absorbance A615, 16 h. inhibition, % at 10 µM. actives 5% (n = 98,000). AID 738, 2007
Ecoli tolC = growth inhibitors of E. coli tolC mutant, primary screen, strain BW25113 ΔtolC::kan, 384-well. OD615. growth inhibition, % at 10 µM (by protocol). actives 2.2% (n = 65,000). AID 573, 2007;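 active = growth inhibition at or above a cutoff equal to the mean over every tested compound plus 3 SD, cut at about 60% in these data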;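 also: growth measured after 20 h incubation at 37 °C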
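Test system: E. coli BW25113 ΔtolC::kan bacteria; incubation: 37 °C, 20 h exposure; medium: LB broth supplemented with 50 µg/mL kanamycin; read-out basis: percent growth inhibition; signal: A615 absorbance measurement; compound: 10 µM final, single dose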
E coli WT exp = growth inhibitors of wild-type E. coli, primary screen, strain BW25113, expanded library, OD600 | actives 0.15% (n = 98,000) | AID 710, 2007 | growth inhibition, % at 100 µM | OD600 absorbance;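 active = growth inhibition above about 50% at one test dose, limit read from the data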;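 also: growth measured after 20 h incubation at 37 °C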
PostGolgi yeast = phenotypic screen on post-Golgi transport, primary screen; post-Golgi transport phenotypic cell assay; actives 0.9% (n = 98,000); AID 739, 2007; inhibition, % at 10 µM;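 also: yeast cells grown in 1536-well plates; yeast grown about 18 h at 30C before absorbance read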
* marks the source's active call; other numbers are inactive results; / = no result given. In the library only some 6.6% were active in any assay of this set; here they are far more common. Rule as the data show it, unless noted: active = inhibition above about 30%; inactive = the rest.

SMILES | Her2 expr inh | PostGolgi ctrl | Ecoli tolC | E coli WT exp | PostGolgi yeast
O=C(c1ccc2nc(N3CCOCC3)sc2c1)N1CCCC1 | 106 | 4 | -5 | 2 | 4
CCOC(=O)/C(C#N)=C\c1cc(C)n(-c2ccccc2)c1C | / | 25 | / | -6 | -2
C=CCNC(=S)NNC(=O)COc1cccc(Cl)c1 | / | 3 | / | 12 | -5
COc1cccc(C(=O)OCC(=O)Nc2ccccc2N2CCOCC2)c1 | 86 | 38* | 24 | 2 | 4
CCCn1c(SCC(=O)N2CCN(c3ccccc3)CC2)nc2ccccc2c1=O | 90 | 51* | 14 | -17 | 1
O=C1CC(c2ccc(F)cc2)Cc2nc(NCC3CCCO3)ncc21 (configuration not stated) | / | 3 | / | -2 | 6
CCOC(=O)NCc1ccc(S(=O)(=O)Nc2c(C)cccc2C)cc1 | / | 9 | / | 2 | 18
CC(C)Cn1c(=O)c(C(=O)Nc2ccncc2)c(O)c2ccccc21 | -13* | / | 96* | / | /
Cc1nn(Cc2ccccc2Cl)c2sc(C(=O)NCc3ccc4c(c3)OCO4)cc12 | / | 29 | / | -22 | -4
CO/N=C/NC(=O)NOCc1c(Cl)cccc1Cl | / | 32* | / | 4 | 0
O=C(Cc1c(F)cccc1Cl)Nc1ccncc1 | 90 | 25 | -3 | 10 | 37*
CC1C/C(=N/O)C(C)CN1 (configuration not stated) | / | -10 | / | 4 | -2
O=C(NNC(=O)c1ccc(SCC2CCCO2)c([N+](=O)[O-])c1)c1ccc(F)cc1 (configuration not stated) | / | 3 | / | -4 | 5
CC1CN(C(=O)c2ccccc2C(=O)c2ncc[nH]2)CC(C)O1 (configuration not stated) | 62 | -7 | -2 | 11 | 12
Nc1nc(Cl)cc(N2CCOCC2)n1 | / | 7 | / | -3 | -3
Cc1nn2c(-c3ccccc3)nnc2c2ccccc12 | 109 | 31* | 37 | -5 | -1
C=C1CC2C=C(NC(C)=O)CC(C1)C2 (configuration not stated) | 71 | -7 | 7 | 1 | -5
Cn1c2ccccc2c2c(C(=O)N3CCN(c4ccccc4)CC3)cn(C3CCCC3)c(=O)c21 | 70 | 22 | 27 | -25 | 5
O=C1Nc2cc3c(cc2Sc2ccccc21)OCCO3 | 144 | 7 | 4 | -1 | 9
CCOc1cc(S(=O)(=O)NCCc2cccc(C)c2)c(OCC)cc1-n1cnnn1 | 3.6* | 10 | 40 | -9 | 4
COCCn1c(CN2CCN(c3ccccc3F)CC2)nc2c1c(=O)n(C)c(=O)n2C | 114 | / | -14 | / | /
O=C(OCn1cncn1)c1ccc(Cl)cc1Cl | 116 | -1 | -3 | 1 | 3
O=C(Cc1c(F)cccc1Cl)NCCCn1ccnc1 | / | -2 | / | 4 | -5
O=C(CN1CCC(C(O)(c2ccccc2)c2ccccc2)CC1)Nc1cc(Cl)ccc1Cl | / | 37* | / | -13 | 8
O=C1CCCc2nc(N3CCN(c4ccccc4)CC3)ncc21 | 99 | 8 | -8 | -7 | -6
SMILES | Her2 expr inh | PostGolgi ctrl | Ecoli tolC | E coli WT exp | PostGolgi yeast
COc1ccc(NC(=O)CNS(=O)(=O)c2ccc3nc(C)sc3c2)c(OC)c1 | 141 | 7 | 1 | 6 | 7
COc1ccc(C(c2c[nH]c3ccccc23)c2c[nH]c3ccccc23)cc1O | / | 54* | / | 2 | -2
COc1ccc(CNC(=O)CSc2nnc(C)s2)cc1 | 95 | / | -13 | / | /
Cc1nc(-c2ccccc2)sc1-c1nc(-c2cccnc2)ncc1S(=O)(=O)c1ccccc1 | / | 32* | / | -19 | 2
Cc1cccc(-n2ncc3c(NCc4cccs4)ncnc32)c1 | 90 | 42* | 26 | -2 | 6
Cc1cccc(N(CC(=O)NC2CCCCC2)C(=O)c2c(C)noc2C)c1 | 114 | -2 | 5 | -1 | -2
O=C(NCCSCc1ccco1)Nc1ccccc1 | 119 | -2 | 8 | 17 | -1
CCc1ccccc1N(C)C(=O)CCc1nc(-c2ccc(C)cc2)no1 | 93 | 44* | 100* | -14 | -8
COc1ccc(-c2cc(C(=O)N3CCN(C(c4ccccc4)c4ccccc4)CC3)no2)cc1 | 89 | 42* | 16 | -18 | 4
COc1ccc(C)cc1NC(=O)CSc1nnc(COc2ccccc2)n1Cc1ccco1 | 85 | 25 | 76* | -13 | 14
COC(=O)c1c(NC(=O)c2c(C)noc2C)sc2c1CCCCCC2 | 79 | 8 | -6 | -11 | -6
CC(=O)N(C)/C=C1\Sc2ccccc2C1=O | / | 44* | / | -3 | 5
O=c1cc(O)c2c(=O)n(-c3ccccc3)c3ccccc3c2o1 | 100 | 5 | 43 | 0 | -3
COc1ccc(OC)c(-c2cc(C(=O)N3CCCc4ccccc43)no2)c1 | 109 | 37* | 65* | -23 | -2
O=S(=O)(Nc1cccnc1)c1ccc(Cl)cc1 | / | 8 | / | 14 | -1
CCOC(=O)c1ccc(Oc2nc(NC)nc(Nc3ccccc3)n2)cc1 | / | 15 | / | -6 | 9
COc1ccc(CCNc2oc(COc3ccc(F)cc3)nc2C#N)cc1 | 116 | 8 | 96* | 1 | -3
C=CCn1c(N)c(C(=O)OC(C)CC)c2nc3ccccc3nc21 (configuration not stated) | 97 | 38* | 22 | 0 | -2
Cc1nc2nc(-c3ccco3)nn2c(C)c1Cl | -8.6* | 1 | -19 | 1 | -5
COc1ccc(N2CCN(CC(=O)Nc3cc(C)on3)CC2)cc1 | 86 | 5 | -16 | 3 | 9
CC(Cc1cccs1)NC(=O)Nc1ccc(Cl)c(Cl)c1 (configuration not stated) | / | 69* | / | 20 | -4
N#C/C(=N\Nc1ccccc1Cl)C(=O)c1ccccc1 | / | 48* | / | -3 | -3
Cc1cc(NC(=O)CSC2=NCCS2)no1 | 93 | 30* | -4 | 3 | -5
O=S(=O)(Nc1ccc(-c2nc3cccnc3s2)cc1)c1ccc(Cl)s1 | / | 48* | / | -4 | 20
Cc1cccc(NC(=S)NNC(=S)NCc2ccccc2)c1 | / | 4 | / | -2 | -4
SMILES | Her2 expr inh | PostGolgi ctrl | Ecoli tolC | E coli WT exp | PostGolgi yeast
Cc1ccc(Cn2c(=O)n(Cc3ccco3)c(=O)c3ccccc32)cc1 | 77 | 7 | -16 | -2 | 5
CC(=O)Nc1cccc(NC(=O)C2CCCN2C(=O)Nc2ccccc2C)c1 (configuration not stated) | 99 | 8 | -29 | -3 | -19
CN(Cc1ccccc1)S(=O)(=O)c1ccc(C(=O)Nc2nnc(C3CC3)o2)cc1 | 51 | 20 | 100* | -1 | -7
O=C(NCc1ccco1)C1CC(=O)N(CCc2ccccc2)C1 (configuration not stated) | 80 | -2 | -42 | -1 | -4
C=CCn1c(SCC(=O)N2CCc3ccccc3C2)nc2ccccc2c1=O | / | 49* | / | -18 | -6
Cn1c(/C=C/c2ccc([N+](=O)[O-])o2)nc2ccccc2c1=O | / | 41* | / | 65* | 62*
COCCN(CCOC)c1ncnc2c1cnn2-c1ccccc1 | 81 | / | -8 | / | /
O=C(CSc1nnc(CNc2ccc(F)cc2)o1)N1c2ccccc2Sc2ccccc21 | / | 50* | / | -9 | 11
O=C(CN1CCN(C(c2ccccc2)c2ccccc2)CC1)NC(=O)NCc1ccco1 | 98 | 36* | 6 | -10 | 5

Bioassay records: PubChem BioAssay, SRMLSC
